Data set [1] in a line: Toxicity in BALB/c mouse infected with Trypanosoma cruzi MHOM/Pe/2011/Arequipa;DTU 5 bloodstream trypomastigote assessed as change in serum aspartate aminotransferase level in acute phase at 20 mg/kg/day, po administered for 5 consecutive days starting from day 8 post infection and measured on day 100 post infection by biochemical assay relative to control. Conditions: in vivo. The data set is classed as organism-based. Put shortly: (§1)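 Female BALB/c mice (10–12 weeks, 14–20 g; groups of three) were infected i.p. with 5 × 10^5 Arequipa bloodstream trypomastigotes. Dosing was oral at 20 mg/kg/day for 5 days, from day 8 pi (acute) or day 70 pi (chronic), as a 2 mg/ml suspension in 5% DMSO/0.5% HPMC; controls received vehicle. Cyclophosphamide 200 mg/kg i.p. was given at day 80 pi. Serum was collected 2 days post-treatment and at necropsy by cardiac puncture and compared with infected untreated controls.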

A short description of data set [2]: Genotoxicity in Salmonella typhimurium TA1535 harboring pSK1002 assessed as umu gene induction at 0.063 mg/ml in absence of Sprague-Dawley rat liver S9 fraction metabolic activation by SOS/umu assay relative to control. It is filed as toxicity. The following applies: salmonella enterica subsp. enterica serovar typhimurium, read-out: FC. Put shortly: (§2)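 umu induction in S. typhimurium TA1535/pSK1002, with or without S9 mix, in 96-well format. β-galactosidase read colorimetrically with ONPG substrate. Output given as relative units and induction factor (IF). The run is valid if positive controls reach IF ≥2. A compound counts as genotoxic at IF ≥2 at a concentration giving ≥80% bacterial survival.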

A short description of data set [3]: Genotoxicity in Salmonella typhimurium TA1535 harboring pSK1002 assessed as survival at 0.125 mg/ml in absence of Sprague-Dawley rat liver S9 fraction metabolic activation by SOS/umu assay relative to control. The data set is classed as toxicity. The following applies: salmonella enterica subsp. enterica serovar typhimurium, read-out: Survival. The method, boiled down: (§3)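 Survival of S. typhimurium TA1535/pSK1002 exposed to a range of compound concentrations with or without S9 mix in 96-well format. Survival percentage measured as the cytotoxicity arm of the SOS/umu test. Concentrations with survival ≥80% are counted as non-cytotoxic.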

Data set [4] has as its system Trypanosoma cruzi. The data set is described as follows: Inhibition of Trypanosoma cruzi MHOM/Pe/2011/Arequipa;DTU 5 epimastigote Fe-SOD at 6.3 uM relative to control. Put shortly: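 Fe-SOD excreted by exponentially growing T. cruzi Arequipa epimastigotes cultured in supplemented MTL at 28 °C. Protein quantified by Bradford. SOD activity measured by the Beyer–Fridovich method. IC50 from inhibition curves by nonlinear regression. Mean of three independent determinations ± standard deviation.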

A short description of data set [5]: Toxicity in BALB/c mouse infected with Trypanosoma cruzi MHOM/Pe/2011/Arequipa;DTU 5 bloodstream trypomastigote assessed as decrease in serum uric acid level in acute phase at 20 mg/kg/day, po administered for 5 consecutive days starting from day 8 post infection and measured on day 100 post infection by biochemical analysis relative to control. Conditions: in vivo. It is filed as organism-based. The arrangement: scale not given: the % may be the effect or the level left. The method, boiled down:
as §1

Data set [6] deals with Trypanosoma cruzi. Briefly: Antitrypanosomal activity against Trypanosoma cruzi MHOM/Pe/2011/Arequipa;DTU 5 bloodstream trypomastigote infected in BALB/c mouse assessed as parasite-free heart in acute phase at 20 mg/kg/day, po administered for 5 consecutive days starting from day 8 post infection followed by cyclophosphamide induced immunosuppression on day 80 post infection measured after day 100 post infection by PCR method relative to control. It is filed as functional. The method, boiled down:
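Female BALB/c mice (10–12 weeks, three per group) were infected i.p. with 5 × 10^5 Arequipa bloodstream trypomastigotes. Dosing was oral, 20 mg/kg/day for 5 days, as a suspension in 5% DMSO/0.5% HPMC. Cyclophosphamide 200 mg/kg i.p. was given at day 80 pi. At necropsy (day 100) tissues were tested by PCR on the splice leader region (primers TC/TC1, 300 bp). Scored as x/3 mice positive.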

The nature of data set [7]: Genotoxicity in Salmonella typhimurium TA1535 harboring pSK1002 assessed as umu gene induction at 0.063 mg/ml in presence of Sprague-Dawley rat liver S9 fraction metabolic activation by SOS/umu assay relative to control. It is filed as toxicity, subcellular. Conditions: salmonella enterica subsp. enterica serovar typhimurium, read-out: FC. The method, boiled down:
as §2

Data set [8] in a line: Genotoxicity in Salmonella typhimurium TA1535 harboring pSK1002 assessed as umu gene induction at 0.25 mg/ml in absence of Sprague-Dawley rat liver S9 fraction metabolic activation by SOS/umu assay relative to control. It is filed as toxicity. Conditions: salmonella enterica subsp. enterica serovar typhimurium, read-out: FC. Put shortly: as §2
Data set [9] is described as follows: Genotoxicity in Salmonella typhimurium TA1535 harboring pSK1002 assessed as survival at 0.5 mg/ml in presence of Sprague-Dawley rat liver S9 fraction metabolic activation by SOS/umu assay relative to control. It is filed as toxicity, subcellular. The following applies: salmonella enterica subsp. enterica serovar typhimurium, read-out: Survival. The method, boiled down:
as §3

Data set [10] in a line: Genotoxicity in Salmonella typhimurium TA1535 harboring pSK1002 assessed as umu gene induction at 1 mg/ml in presence of Sprague-Dawley rat liver S9 fraction metabolic activation by SOS/umu assay relative to control. Conditions: salmonella enterica subsp. enterica serovar typhimurium, read-out: FC. It is filed as toxicity, subcellular. The method, boiled down: as §2
Data set [11] is described as follows: Genotoxicity in Salmonella typhimurium TA1535 harboring pSK1002 assessed as umu gene induction at 0.002 mg/ml in absence of Sprague-Dawley rat liver S9 fraction metabolic activation by SOS/umu assay relative to control. It is filed as toxicity. The following applies: salmonella enterica subsp. enterica serovar typhimurium, read-out: FC. The method, boiled down:
as §2

The nature of data set [12]: Genotoxicity in Salmonella typhimurium TA1535 harboring pSK1002 assessed as survival at 0.008 mg/ml in absence of Sprague-Dawley rat liver S9 fraction metabolic activation by SOS/umu assay relative to control. Conditions: salmonella enterica subsp. enterica serovar typhimurium, read-out: Survival. The data set is classed as toxicity. The method, boiled down: as §3
Data set [13] in a line: Genotoxicity in Salmonella typhimurium TA1535 harboring pSK1002 assessed as survival at 0.031 mg/ml in absence of Sprague-Dawley rat liver S9 fraction metabolic activation by SOS/umu assay relative to control. It is filed as toxicity. Conditions: salmonella enterica subsp. enterica serovar typhimurium, read-out: Survival. The method, boiled down: as §3
A short description of data set [14]: Toxicity in BALB/c mouse infected with Trypanosoma cruzi MHOM/Pe/2011/Arequipa;DTU 5 bloodstream trypomastigote assessed as change in serum alanine aminotransferase level in acute phase at 20 mg/kg/day, po administered for 5 consecutive days starting from day 8 post infection and measured on day 100 post infection by biochemical analysis relative to control. The data set is classed as organism-based. The following applies: in vivo. The method, boiled down: as §1

The nature of data set [15]: Genotoxicity in Salmonella typhimurium TA1535 harboring pSK1002 assessed as umu gene induction at 0.001 mg/ml in presence of Sprague-Dawley rat liver S9 fraction metabolic activation by SOS/umu assay relative to control. It is filed as toxicity, subcellular. Conditions: salmonella enterica subsp. enterica serovar typhimurium, read-out: FC. Put shortly: as §2
A short description of data set [16]: Toxicity in BALB/c mouse infected with Trypanosoma cruzi MHOM/Pe/2011/Arequipa;DTU 5 bloodstream trypomastigote assessed as decrease in serum uric acid level in acute phase at 20 mg/kg/day, po administered for 5 consecutive days starting from day 8 post infection and measured at day 14 post infection by biochemical analysis relative to control. The following applies: in vivo. It is filed as organism-based. Set-up: scale not given: the % may be the effect or the level left. Put shortly:
as §1

A short description of data set [17]: Genotoxicity in Salmonella typhimurium TA1535 harboring pSK1002 assessed as survival at 0.016 mg/ml in absence of Sprague-Dawley rat liver S9 fraction metabolic activation by SOS/umu assay relative to control. Conditions: salmonella enterica subsp. enterica serovar typhimurium, read-out: Survival. The data set is classed as toxicity. Put shortly:
as §3

A short description of data set [18]: Toxicity in BALB/c mouse infected with Trypanosoma cruzi MHOM/Pe/2011/Arequipa;DTU 5 bloodstream trypomastigote assessed as decrease in serum total bilirubin level in chronic phase at 20 mg/kg/day administered for 5 consecutive days starting from […] post infection and measured after 2 days of treatment by biochemical analysis (reference value: 0.25 mg/dl ). Set-up: scale not given: the % may be the effect or the level left. Conditions: in vivo, 48 h. The data set is classed as organism-based.

Data set [19] in a line: Toxicity in BALB/c mouse infected with Trypanosoma cruzi MHOM/Pe/2011/Arequipa;DTU 5 bloodstream trypomastigote assessed as decrease in serum urea level in chronic phase at 20 mg/kg/day, po administered for 5 consecutive days starting from day 70 post infection and measured at day 76 post infection relative to control. The data set is classed as organism-based. Set-up: scale not given: the % may be the effect or the level left. Conditions: in vivo. Put shortly: as §1

Where only a bound is given, the exact number is not on record here.

`O=C(CCN1CCN(c2ccc(C(F)(F)F)cc2)CC1)c1ccc(O)cc1`: the Activity in data set [1] is listed as > 10%; in [5], “<= 30%”; with Trypanosoma cruzi [6], 13%; in [14] it was > 10%; in data set [16] it was “<= 20%”. The results for the fold induction at 0.063 mg/ml in [2] and in data set [7] were 0.67 and 0.85, respectively. In addition, in data set [3], the viability at 0.125 mg/ml came out at 122%. Also, the inhibition with Trypanosoma cruzi [4] was > 50%. For the same compound, in [8], the fold induction at 0.25 mg/ml worked out at 0.52. Moreover, the viability at 0.5 mg/ml in data set [9] came to 124%. In data set [10], the fold induction at 1 mg/ml stood at 0.37. Also, the fold induction at 0.002 mg/ml in data set [11] came to 0.74. In [12], the viability at 0.008 mg/ml came out at 133%. In addition, the viability at 0.031 mg/ml in [13] was found to be 112%. Besides, the fold induction at 0.001 mg/ml in data set [15] was determined as 0.82. Also, the viability at 0.016 mg/ml in data set [17] amounted to 127%.

On to `O=C(CCN1CCN(c2ccc(Cl)cc2)CC1)c1ccc(O)cc1`, for which the Activity is recorded as > 10% in data set [1]; 50% with Trypanosoma cruzi [6]; “<= 10%” in [18]; “<= 30%” in data set [19]; “<= 10%” in data set [16]. For the same compound, the fold induction at 0.063 mg/ml was determined as 0.71 in data set [2] and 0.87 in data set [7]. Besides, the viability at 0.125 mg/ml in [3] came out at 198%. Moreover, in the data set with Trypanosoma cruzi [4], the inhibition is > 50%. Also, in data set [8], the fold induction at 0.25 mg/ml is 0.49. Besides, the viability at 0.5 mg/ml in [9] worked out at 157%. Further, the fold induction at 1 mg/ml in [10] was found to be 0.38. Further, the fold induction at 0.002 mg/ml in data set [11] came to 0.78. The viability at 0.008 mg/ml in [12] came out at 128%. For the same compound, in data set [13], the viability at 0.031 mg/ml is 107%. Moreover, the fold induction at 0.001 mg/ml in data set [15] turned out to be 0.76. Besides, the viability at 0.016 mg/ml in [17] was found to be 130%.

Turning to `O=C(Cn1ccnc1[N+](=O)[O-])NCc1ccccc1` [BENZNIDAZOLE], the Activity result was “<= 10%” in data set [5]; 25% in the data set on Trypanosoma cruzi [6]; “<= 10%” in [18]; “<= 20%” in data set [19]; > 10% in [14]; “<= 30%” in [16].

Usually inhibition stands for how much of the control response was suppressed.

The values are drawn from ChEMBL document CHEMBL4402517, “Rational modification of Mannich base-type derivatives as novel antichagasic compounds: Synthesis, in vitro and in vivo evaluation” (Bioorg Med Chem, 2019).
